Data set [1] in a line: Microsomal stability, mouse microsomes. Format: in vitro ADME. The following applies: % remaining at 1 h.
The target in a further data set is hERG (Homo sapiens, UniProt Q12809). As to the kind of experiment: hERG binding assay, [3H]astemizole displacement. As to conditions: 10 μM, assay run by Ricera under identical conditions. An outline of the steps:
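Single-point radioligand displacement at 10 μM of test compound. The result is expressed as percent displacement relative to control. The run was made at a second contract laboratory under conditions identical to the first laboratory's assay.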
Background: The hERG channel carries a current that helps repolarise heart muscle cells.

For a further data set, the system named is P. falciparum Dd2. As to the kind of experiment: P. falciparum asexual blood-stage growth inhibition. Format: cell-based. The following applies: relative to compound 2.
Data set [2] can be described thus: Metabolite identification study in mouse liver microsomes. As to conditions: via N-demethylation at R1, hydroxylation, and combined events. Type of data set: in vitro ADME.

Marks after values point to notes of the source that are not given here.

This is an account of results in publication PMC4207553 (Journal of Medicinal Chemistry, 2014).

Chain of hERG (Q12809 whole entry): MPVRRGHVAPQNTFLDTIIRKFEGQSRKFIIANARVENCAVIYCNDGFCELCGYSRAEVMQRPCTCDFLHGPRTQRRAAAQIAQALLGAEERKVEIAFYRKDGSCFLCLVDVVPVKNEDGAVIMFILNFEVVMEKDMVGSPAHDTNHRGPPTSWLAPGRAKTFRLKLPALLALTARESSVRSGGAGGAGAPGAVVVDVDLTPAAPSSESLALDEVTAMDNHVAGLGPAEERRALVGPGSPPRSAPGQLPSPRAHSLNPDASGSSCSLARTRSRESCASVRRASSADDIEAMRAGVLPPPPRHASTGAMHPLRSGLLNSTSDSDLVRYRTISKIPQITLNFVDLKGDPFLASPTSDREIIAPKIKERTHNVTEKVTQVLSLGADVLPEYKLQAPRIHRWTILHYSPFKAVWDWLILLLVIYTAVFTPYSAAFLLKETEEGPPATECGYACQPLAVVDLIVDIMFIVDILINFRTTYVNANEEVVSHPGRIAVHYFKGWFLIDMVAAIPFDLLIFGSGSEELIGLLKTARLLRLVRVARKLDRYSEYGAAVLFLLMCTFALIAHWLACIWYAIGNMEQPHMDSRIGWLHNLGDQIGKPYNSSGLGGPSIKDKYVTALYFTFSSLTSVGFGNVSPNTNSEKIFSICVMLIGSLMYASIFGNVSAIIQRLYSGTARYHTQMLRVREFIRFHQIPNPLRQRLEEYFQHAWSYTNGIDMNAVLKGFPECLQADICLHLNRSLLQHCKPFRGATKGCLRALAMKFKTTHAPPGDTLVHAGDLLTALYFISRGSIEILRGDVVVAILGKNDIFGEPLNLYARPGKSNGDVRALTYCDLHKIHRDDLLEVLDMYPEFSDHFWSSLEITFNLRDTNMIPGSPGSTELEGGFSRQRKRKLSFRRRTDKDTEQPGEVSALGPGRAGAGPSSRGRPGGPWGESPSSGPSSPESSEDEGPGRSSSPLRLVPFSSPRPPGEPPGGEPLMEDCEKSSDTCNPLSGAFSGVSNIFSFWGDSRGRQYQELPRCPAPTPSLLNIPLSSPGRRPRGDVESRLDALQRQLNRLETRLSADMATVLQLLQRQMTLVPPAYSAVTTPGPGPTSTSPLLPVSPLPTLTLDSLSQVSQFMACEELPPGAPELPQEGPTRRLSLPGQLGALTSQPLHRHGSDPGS

For the compound `Cc1noc(C)c1NC(=O)Nc1ccc2c(c1)C(=O)N([C@@H](C)C[N+](C)(C)[O-])C[C@@H](C)[C@H](CN(C)S(=O)(=O)c1ccc(F)cc1)OCCCC[C@H](C)O2` [Compound 10], the “Microsome Stability” value in data set [1] came to 35 % remaining.
Turning to `CCN(CC)C[C@H](C)N1C[C@@H](C)[C@H](CN(C)S(=O)(=O)c2ccc(F)cc2)OCCCC[C@H](C)Oc2ccc(NC(=O)Nc3c(C)noc3C)cc2C1=O` [Compound 9], in data set [1], the “Microsome Stability” value is given as 5 % remaining.
Same read-out and setting: for `Cc1noc(C)c1NC(=O)Nc1ccc2c(c1)C(=O)N([C@@H](C)CN1CCOCC1)C[C@@H](C)[C@H](CN(C)S(=O)(=O)c1ccc(F)cc1)OCCCC[C@H](C)O2` [Compound 13] the value was less than 5 % remaining; for `Cc1noc(C)c1NC(=O)Nc1ccc2c(c1)C(=O)N([C@@H](C)CNCC(F)(F)F)C[C@@H](C)[C@H](CN(C)S(=O)(=O)c1ccc(F)cc1)OCCCC[C@H](C)O2` [Compound 12], less than 5 % remaining.
Turning to `C[C@@H]1CN([C@@H](C)CN(C)C)C(=O)c2cccnc2O[C@@H](C)CCCCO[C@H]1CN(C)S(=O)(=O)c1ccc(F)cc1` [Compound 22], the “Microsome Stability” value in data set [1] is on record as less than 5% remaining.
In the case of `C[C@@H]1CN([C@@H](C)CN(C)C)C(=O)c2cc(NC(=O)Nc3ccccc3)ccc2O[C@@H](C)CCCCO[C@H]1CN(C)S(=O)(=O)c1ccc(F)cc1` [Compound 2], on hERG, the “hERG, % displacement control” value is given as 95^b %.
With `C[C@@H]1CN([C@@H](C)CN(C)C)C(=O)c2cc(NC(=O)NC3COC3)ccc2O[C@@H](C)CCCCO[C@H]1CN(C)S(=O)(=O)c1ccc(F)cc1` [Compound 4], the “Microsome Stability” value in data set [1] came out at 8 % remaining. For the same compound, in the data set with P. falciparum Dd2, the “fold less potent than 2 (Dd2 GI50)” value is reported as “approximately 60 fold”.
Regarding `CNC[C@H](C)N1C[C@@H](C)[C@H](CN(C)S(=O)(=O)c2ccc(F)cc2)OCCCCOc2ccc(NC(=O)Nc3c(C)noc3C)cc2C1=O` [Compound 35], the “Microsome Stability” value in data set [1] is recorded as 65 % remaining.
The same measure, in the same setting: for `Cc1noc(C)c1NC(=O)Nc1ccc2c(c1)C(=O)N([C@@H](C)CNCC(C)(C)C)C[C@@H](C)[C@H](CN(C)S(=O)(=O)c1ccc(F)cc1)OCCCC[C@H](C)O2` [Compound 11] the value was 5 % remaining.
On the same count and under the same terms, for `Cc1noc(C)c1NC(=O)Nc1ccc2c(c1)C(=O)N([C@@H](C)CN(C)C)C[C@@H](C)[C@H](CN(C)S(=O)(=O)c1ccc(F)cc1)OCCCCO2` [Compound 36] the value was 15 % remaining.
As for `CNC[C@H](C)N1C[C@@H](C)[C@H](CN(C)S(=O)(=O)c2ccc(F)cc2)OCCCC[C@H](C)Oc2ccc(NC(=O)Nc3c(C)noc3C)cc2C1=O` [Compound 6], the “Microsome Stability” value in data set [1] is 51 % remaining. The “metabolism in mouse liver microsomes” value in data set [2] is on record as “extensively metabolized”.
For the compound `Cc1noc(C)c1NC(=O)Nc1ccc2c(c1)C(=O)N([C@@H](C)CN(C)C)C[C@@H](C)[C@H](CN(C)S(=O)(=O)c1ccc(F)cc1)OCCCC[C@H](C)O2` [Compound 5], the “Microsome Stability” value in data set [1] came out at 8 % remaining. Also, in data set [2], the “metabolism in mouse liver microsomes” value is reported as “extensively metabolized”.
Turning to `C[C@@H]1CN([C@@H](C)CN(C)C)C(=O)c2cc(NC(=O)Nc3ccc(F)cc3)ccc2O[C@@H](C)CCCCO[C@H]1CN(C)S(=O)(=O)c1ccc(F)cc1` [Compound 3], the “Microsome Stability” value in data set [1] was less than 5 % remaining.
Still for that read-out and setting: then `CCN(CC)C[C@H](C)N1C[C@@H](C)[C@H](CN(C)S(=O)(=O)c2ccc(F)cc2)OCCCC[C@H](C)Oc2ncccc2C1=O` [Compound 23], with less than 5% remaining.
